# Tested on: SULT 2A1
# Test: not given
# Settings: read-out: Km of SULT 2A1 for DHEA; ref Chang et al. 2001; cited from earlier work
row,Compound,Km [µM]
1,"C[C@]12CC[C@H](O)CC1=CC[C@@H]1[C@@H]2CC[C@]2(C)C(=O)CC[C@@H]12 [DHEA, dehydroepiandrosterone]",~2

# Tested on: sulfite oxidase (SUOX) mRNA
# Test: Real-time RT-PCR of SUOX steady-state mRNA in treated TE 671 cells
# Assay type: cell-based, human
# Settings: 24 hr, 0.005–0.5 μM, ΔΔCt method, HPRT1 internal standard
# Procedure, shortened: (§1)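 TE 671 cells were pre-grown 72 hr in phenol red–free DMEM, plated at 4 ×10⁴ cells/well in 10% dialyzed FCS medium, equilibrated 24 hr, and dosed 24 hr (DMSO carrier, quadruplicate per dose). Total RNA (1 μg) was reverse-transcribed with poly T primers for 60 min at 42°C. SYBR Green qPCR used 60°C annealing, 44 cycles and a melt curve, with samples in quadruplicate; mean ± SE.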
row,Compound,SUOX mRNA expression level relative to undosed control
1,"Oc1ccc(Cl)cc1Cl [2,4-dichlorophenol]",did not show significant decreases
2,Cc1cc(O)ccc1Cl [4-chloro-3-methylphenol],did not show significant decreases
3,CCCCC(CC)COC(=O)c1ccccc1C(=O)OCC(CC)CCCC (stereo not drawn) [bis(2-ethylhexyl)phthalate],significant dose-dependent decreases
4,bisphenol A dimethacrylate,decreased in a dose-dependent manner

# Tested on: 3′-phosphoadenosine 5′-phosphosulfate synthase 1 (PAPSS1) mRNA
# Test: Real-time RT-PCR of PAPSS1 steady-state mRNA in treated TE 671 cells
# Assay type: cell-based, human
# Settings: 24 hr, 0.005–0.5 μM, ΔΔCt method, HPRT1 internal standard
# Procedure, shortened: as §1
row,Compound,PAPSS1 mRNA expression level relative to undosed control
1,"Oc1ccc(Cl)cc1Cl [2,4-dichlorophenol]",did not show significant decreases
2,Cc1cc(O)ccc1Cl [4-chloro-3-methylphenol],did not show significant decreases
3,"CCCCCCCCCc1ccc(O)cc1 [4-n-Nonylphenol, 4-n-nonylphenol]",very significant dose-dependent decrease
4,"CC(C)CCCCCCCOC(=O)c1ccccc1C(=O)OCCCCCCCC(C)C [Diisodecyl phthalate, diisodecyl phthalate]",clear decreasing trend
5,CCCCC(CC)COC(=O)c1ccccc1C(=O)OCC(CC)CCCC (stereo not drawn) [bis(2-ethylhexyl)phthalate],significant dose-dependent decreases
6,bisphenol A dimethacrylate,decreased in a dose-dependent manner

# Tested on: cysteine dioxygenase type I (CDO1) mRNA
# Test: Real-time RT-PCR of CDO1 steady-state mRNA in treated TE 671 cells
# Assay type: cell-based, human
# Settings: 24 hr, 0.005–0.5 μM, ΔΔCt method, HPRT1 internal standard
# Procedure, shortened: as §1
row,Compound,CDO1 mRNA expression level relative to undosed control
1,"Oc1ccc(Cl)cc1Cl [2,4-dichlorophenol]",did not show significant decreases
2,Cc1cc(O)ccc1Cl [4-chloro-3-methylphenol],did not show significant decreases
3,bisphenol A dimethacrylate,did not affect

# Target: T1, human DHEA sulfotransferase (SULT 2A1) (Homo sapiens, UniProt Q06520)
# T1 sequence (Q06520 1-285): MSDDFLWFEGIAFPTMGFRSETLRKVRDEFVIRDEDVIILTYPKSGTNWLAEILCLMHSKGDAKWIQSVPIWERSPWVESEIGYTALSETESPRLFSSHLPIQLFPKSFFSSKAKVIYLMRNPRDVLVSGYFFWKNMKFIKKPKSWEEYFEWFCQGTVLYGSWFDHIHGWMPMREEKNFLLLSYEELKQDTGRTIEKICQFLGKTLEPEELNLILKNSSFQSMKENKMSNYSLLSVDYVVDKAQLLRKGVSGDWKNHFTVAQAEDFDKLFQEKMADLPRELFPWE
# Test: Inhibition of sulfation of tritiated DHEA by SULT 2A1 in human liver cytosol
# Assay type: biochemical
# Settings: not given
row,Compound,Ki [µM]
1,"CCCCCCCCCc1ccc(O)cc1 [4-n-Nonylphenol, 4-n-nonylphenol]",10.5 ± 0.6
2,"CC(C)(C)CC(C)(C)c1ccc(O)cc1 [4-tert-Octylphenol, 4-tert-octylphenol]",2.8 ± 0.1
3,"CC(C)(c1ccc(O)cc1)c1ccc(O)cc1 [Bisphenol A, bisphenol A]",16.3 ± 0.8
4,"CCCCOC(=O)c1ccccc1C(=O)OCCCC [Dibutyl phthalate, dibutyl phthalate]",21.5 ± 1.4
